# According to ChEMBL document CHEMBL4011646, “Discovery of a Small-Molecule Inhibitor of Interleukin 15: Pharmacophore-Based Virtual Screening and Hit Optimization” (J Med Chem, 2017):
# Tests used:
# [1] = Inhibition of recombinant human IL2R/IL2-induced mouse 32D-beta cell proliferation preincubated for 30 mins with protein followed by cell addition measured after 2.5 days by Alamar blue reduction assay
# Procedure, shortened: (§1)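 32Dβ cells (IL-2Rβ/γ) were starved 4 h without cytokine, then 1 × 10^4 cells were cultured 2.5 days with 100 pM RLI or 1.5 nM IL-2. The cytokine was preincubated 30 min with fixed or increasing compound concentrations or vehicle (culture medium, DMSO 0.1% final). Alamar blue was added for 6 h at 37 °C, with fluorescence read at ex 560/em 590 nm. Tested in triplicate; IC50 is the mean of ≥2 independent assays.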
# Interleukin-15 = Interleukin-15 (Homo sapiens, UniProt P40933); experiment: Binding affinity to recombinant human IL-15 by SPR assay
# Sequence of Interleukin-15 (P40933 whole entry): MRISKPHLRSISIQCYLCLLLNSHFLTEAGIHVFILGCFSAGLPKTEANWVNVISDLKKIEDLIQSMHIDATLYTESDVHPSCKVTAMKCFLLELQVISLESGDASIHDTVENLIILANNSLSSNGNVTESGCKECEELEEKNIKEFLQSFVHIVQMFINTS
# Procedure, shortened: (§2)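 SPR on a BIAcore 3000 at 25 °C. Recombinant IL-15, RLI or IL-2 was amine-coupled to CM5 chips, and compounds were flowed over at 100 μM or at increasing concentrations (3.125–100 μM) in PBS or 1% or 5% DMSO. Binding was read as the change in RU, and Kd was derived from direct interaction.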
# [2] = Inhibition of IL2R/IL2 interaction in human NK92 cells assessed as reduction IL2-induced STAT5 phosphorylation preincubated for 30 mins with IL2 followed by cell addition measured after 1 hr by AlphaScreen assay; assay type: cell-based
# Procedure, shortened: (§3)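 NK-92 cells were washed and serum-starved overnight, then 2 × 10^5 cells were stimulated at 37 °C for 1 h with IL-15 (50 pM fixed) or IL-2. The cytokine had been preincubated 30 min with increasing compound concentrations or vehicle (PBS, BSA 0.1%, DMSO 0.6% final). Cells were lysed and p-Stat5 read by AlphaScreen SureFire. Duplicates, ≥3 independent experiments. Result is % reduction of the cytokine p-Stat5 response.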
# IL15-IL15 receptor [3] = target: IL15-IL15 receptor (Homo sapiens, UniProt P40933); experiment: Inhibition of IL15R/IL15 interaction in human NK92 cells assessed as reduction of IL15-induced STAT5 phosphorylation preincubated for 30 mins with IL15 followed by cell addition measured after 1 hr by AlphaScreen assay; assay type: cell-based; procedure, shortened: as §3
# Sequence of IL15-IL15 receptor (Homo sapiens, UniProt P40933) (P40933 whole entry, the tested form may be a part): as the sequence (P40933 whole entry) above
# Sequence of IL15-IL15 receptor (Homo sapiens, UniProt P40933) (Q13261 whole entry, further chain, the tested form may be a part): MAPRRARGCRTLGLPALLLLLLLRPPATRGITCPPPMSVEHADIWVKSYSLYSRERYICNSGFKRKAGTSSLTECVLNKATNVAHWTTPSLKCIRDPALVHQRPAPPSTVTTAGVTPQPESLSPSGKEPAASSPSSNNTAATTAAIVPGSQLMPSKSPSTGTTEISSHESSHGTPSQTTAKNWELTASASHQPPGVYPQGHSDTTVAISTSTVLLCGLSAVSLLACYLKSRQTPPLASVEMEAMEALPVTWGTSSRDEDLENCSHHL
# IL15-IL15 receptor [4] = target: IL15-IL15 receptor (Homo sapiens, UniProt P40933+Q13261); experiment: Inhibition of human IL-15Ralpha-sushi domain/human IL-15-induced mouse 32D-beta cell proliferation preincubated for 30 mins with protein followed by cell addition measured after 2.5 days by Alamar blue reduction assay; procedure, shortened: as §1
# Sequence of IL15-IL15 receptor (Homo sapiens, UniProt P40933+Q13261) (P40933 whole entry, the tested form may be a part): as the sequence (P40933 whole entry) above
# Sequence of IL15-IL15 receptor (Homo sapiens, UniProt P40933+Q13261) (Q13261 whole entry, the tested form may be a part): as the sequence (Q13261 whole entry, further chain, the tested form may be a part) above
# Interleukin-2 = Interleukin-2 (Homo sapiens, UniProt P60568); experiment: Binding affinity to recombinant human IL-2 by SPR assay; procedure, shortened: as §2
# Sequence of Interleukin-2 (P60568 whole entry): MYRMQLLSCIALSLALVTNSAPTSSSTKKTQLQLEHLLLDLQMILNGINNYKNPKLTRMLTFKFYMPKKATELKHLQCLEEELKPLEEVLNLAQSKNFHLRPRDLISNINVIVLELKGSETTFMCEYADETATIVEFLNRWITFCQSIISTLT
IC50 [2] [µM],IC50 (IL15-IL15 receptor [3]) [µM],Structure (SMILES),"IC50 ([1]; Homo sapiens, read-out: IC50) [µM]",further results
,,CCOC(=O)c1ccccc1NC(=O)CSc1nnc(Cc2nn(C)c(=O)c3ccccc23)n1C,30,
0.204,0.201,COc1ccc(NC(=O)CCCCCCCSc2nnc(Cc3nn(C)c(=O)c4ccccc34)n2C)cc1,3.2,Kd (Interleukin-15): 26 µM
,,Cn1c(Cc2nn(C)c(=O)c3ccccc23)nnc1SCCCCCCCCCC(=O)Nc1ccc(Cl)cc1Cl,1.6,
,,Cn1nc(Cc2nnc(SCCCCCCCC(=O)Nc3ccc(Cl)cc3Cl)o2)c2ccccc2c1=O,0.8,
,,Cn1c(Cc2nn(C)c(=O)c3ccccc23)nnc1SCc1cn(CCCCC(=O)Nc2ccc(Cl)cc2Cl)nn1,> 30,
,,Cn1c(Cc2nn(C)c(=O)c3ccccc23)nnc1SCC(=O)Nc1ccc(F)cc1F,,IC50 (IL15-IL15 receptor [4]): Not Active
> 30,> 30,Cn1c(Cc2nn(C)c(=O)c3ccccc23)nnc1SCC(=O)NC12CC3CC(CC(C3)C1)C2,,IC50 [1]: Not Active; IC50 (IL15-IL15 receptor [4]): Not Active
0.226,0.36,COc1ccc(NC(=O)CCCCCCCSc2nnc(Cc3nn(C)c(=O)c4ccccc34)n2C)c(O)c1,1,Kd (Interleukin-2): 12.5 µM; Kd (Interleukin-15): 21.2 µM
0.058,0.055,CC(C)COc1ccc(NC(=O)CCCCCCCSc2nnc(Cc3nn(C)c(=O)c4ccccc34)n2C)cc1,3,Kd (Interleukin-15): 25 µM
0.083,0.092,Cn1c(Cc2nn(C)c(=O)c3ccccc23)nnc1SCCCCCCCC(=O)Nc1ccc(Br)cc1Br,1.3,Kd (Interleukin-2): 10 µM; Kd (Interleukin-15): 11.6 µM
,,CCOC(=O)c1cccc(NC(=O)CSc2nnc(Cc3nn(C)c(=O)c4ccccc34)n2C)c1,,IC50 [1]: Not Active; IC50 (IL15-IL15 receptor [4]): Not Active
,,CC(C)COc1ccc(NC(=O)CSc2nnc(Cc3nn(C)c(=O)c4ccccc34)n2C)cc1,30,
,,Cn1c(Cc2nn(C)c(=O)c3ccccc23)nnc1SCCCCCCCC(=O)Nc1ccc(O)cc1O,21,
,,Cn1c(Cc2nn(C)c(=O)c3ccccc23)nnc1SCC(=O)Nc1ccccc1C(=O)O,,IC50 [1]: Not Active; IC50 (IL15-IL15 receptor [4]): Not Active
0.162,0.205,COc1ccc(NC(=O)CCCCCCCSc2nnc(Cc3nn(C)c(=O)c4ccccc34)n2C)c(OC)c1,0.9,Kd (Interleukin-2): 27.6 µM; Kd (Interleukin-15): 19.6 µM
0.053,0.04,CCCOc1ccc(NC(=O)CCCCCCCSc2nnc(Cc3nn(C)c(=O)c4ccccc34)n2C)cc1,0.9,Kd (Interleukin-15): 19 µM
0.059,0.124,Cn1c(Cc2nn(C)c(=O)c3ccccc23)nnc1SCCCCCCCCCCC(=O)NC12CC3CC(CC(C3)C1)C2,4.9,Kd (Interleukin-15): 16 µM
,,CCCOc1ccc(NC(=O)CSc2nnc(Cc3nn(C)c(=O)c4ccccc34)n2C)cc1,> 30,
,,COc1ccc(NC(=O)CSc2nnc(Cc3nn(C)c(=O)c4ccccc34)n2C)cc1,,IC50 [1]: Not Active; IC50 (IL15-IL15 receptor [4]): Not Active
,,Cn1c(Cc2nn(C)c(=O)c3ccccc23)nnc1SCCCCCCCC(=O)Nc1ccccc1O,23,
,,CN(C(=O)CCCCCCCSc1nnc(Cc2nn(C)c(=O)c3ccccc23)n1C)c1ccc(Cl)cc1Cl,8.4,
,,Cn1c(Cc2nn(C)c(=O)c3ccccc23)nnc1SCCCCCCCC(=O)Nc1ccc(O)cc1,> 30,
,,CCCCCCCCCCSc1nnc(Cc2nn(C)c(=O)c3ccccc23)n1C,10,
0.043,0.057,CCOC(=O)c1cccc(NC(=O)CCCCCCCSc2nnc(Cc3nn(C)c(=O)c4ccccc34)n2C)c1,0.6,Kd (Interleukin-2): 23.1 µM; Kd (Interleukin-15): 21.8 µM

IC50 [2] [µM],IC50 (IL15-IL15 receptor [3]) [µM],Structure (SMILES),"IC50 ([1]; Homo sapiens, read-out: IC50) [µM]",further results
,,Cn1c(Cc2nn(C)c(=O)c3ccccc23)nnc1SCc1cn(C23CC4CC(CC(C4)C2)C3)nn1,30,
,,Cn1c(Cc2nn(C)c(=O)c3ccccc23)nnc1SCCCCCCCCCCCCCCCC(=O)Nc1ccc(Cl)cc1Cl,4.6,
0.073,0.1,Cn1c(Cc2nn(C)c(=O)c3ccccc23)nnc1SCCCCCCCC(=O)Nc1ccc(N=[N+]=[N-])cc1,1.1,Kd (Interleukin-15): 42.4 µM
,,Cn1nc(Cc2nnc(SCCCCCCCCCCC(=O)Nc3ccc(Cl)cc3Cl)o2)c2ccccc2c1=O,7.5,
,,Cn1c(Cc2nn(C)c(=O)c3ccccc23)nnc1SCCCC(=O)Nc1ccc(Cl)cc1Cl,11.2,
,,Cn1c(Cc2nn(C)c(=O)c3ccccc23)nnc1SCC(=O)Nc1ccc(O)cc1,,IC50 [1]: Not Active; IC50 (IL15-IL15 receptor [4]): Not Active
,,Cn1c(Cc2nn(C)c(=O)c3ccccc23)nnc1SCCCCCCCC(=O)Nc1cccc2ccccc12,1.9,
0.159,0.142,Cn1c(Cc2nn(C)c(=O)c3ccccc23)nnc1SCCCCCCCCCCC(=O)Nc1ccc(Cl)cc1Cl,4.4,
,,Cn1c(Cc2nn(C)c(=O)c3ccccc23)nnc1SCCCCCCCC(=O)Nc1ccc(I)cc1,0.8,
0.076,0.11,Cn1c(Cc2nn(C)c(=O)c3ccccc23)nnc1SCCCCCCCC(=O)Nc1ccc(F)cc1F,1,
,,Cn1c(Cc2nn(C)c(=O)c3ccccc23)nnc1SCCCCCCCCCCC(=O)Nc1cccc2ccccc12,8.5,
,,Cn1c(Cc2nn(C)c(=O)c3ccccc23)nnc1SCCCCCCCC(=O)Nc1ccc(Cl)cc1,0.8,
,,Cn1c(Cc2nn(C)c(=O)c3ccccc23)nnc1SCC(=O)Nc1cccc(C(=O)O)c1,,IC50 [1]: Not Active; IC50 (IL15-IL15 receptor [4]): Not Active
0.069,0.076,Cc1ccc(NC(=O)CCCCCCCSc2nnc(Cc3nn(C)c(=O)c4ccccc34)n2C)c(Cl)c1,1.7,Kd (Interleukin-15): 24.1 µM
0.089,0.093,CC(C)Oc1ccc(NC(=O)CCCCCCCSc2nnc(Cc3nn(C)c(=O)c4ccccc34)n2C)cc1,0.6,Kd (Interleukin-15): 20.9 µM
0.152,0.21,Cn1c(Cc2nn(C)c(=O)c3ccccc23)nnc1SCCCCCCCC(=O)NC12CC3CC(CC(C3)C1)C2,1.8,Kd (Interleukin-15): 78 µM
,,Cn1c(Cc2nn(C)c(=O)c3ccccc23)nnc1S(=O)(=O)CCCCCCCC(=O)Nc1ccc(Br)cc1Br,1.6,
14.1,9.11,Cn1c(Cc2nn(C)c(=O)c3ccccc23)nnc1SCC(=O)Nc1ccc(Cl)cc1Cl,11.6,Kd (Interleukin-2): 10.5 µM; Kd (Interleukin-15): 48.4 µM
,,Cn1c(Cc2nn(C)c(=O)c3ccccc23)nnc1SCCCCCC(=O)Nc1ccc(Cl)cc1Cl,9.8,
0.16,0.153,Cn1c(Cc2nn(C)c(=O)c3ccccc23)nnc1SCCCCCCCC(=O)Nc1ccc(Cl)cc1Cl,1.1,Kd (Interleukin-2): 8 µM; Kd (Interleukin-15): 19.1 µM
,,CN(C(=O)CSc1nnc(Cc2nn(C)c(=O)c3ccccc23)n1C)c1ccc(Cl)cc1Cl,,IC50 [1]: Not Active
,,Cn1c(Cc2nn(C)c(=O)c3ccccc23)nnc1SCC(=O)Nc1ccc(I)cc1,,IC50 [1]: Not Active; IC50 (IL15-IL15 receptor [4]): Not Active
,,CC(C)Oc1ccc(NC(=O)CSc2nnc(Cc3nn(C)c(=O)c4ccccc34)n2C)cc1,> 30,
